From ChEMBL document CHEMBL3108710, “Discovery of a novel class of dimeric Smac mimetics as potent IAP antagonists resulting in a clinical candidate for the treatment of cancer (AZD5582)” (J Med Chem, 2013)
Converted amounts (≈) assume the structure as drawn. The source made the active and inactive calls. No cut-off for these calls is given here.

How the values were obtained:
[1] = biological target: T1, Baculoviral IAP repeat-containing protein 2 (Homo sapiens, UniProt Q13490); experiment: Binding affinity to cIAP1 in human MDA-MB-231 cells assessed as induction of protein degradation after 1 hr by ELISA; format: cell-based
T1 sequence (Q13490 whole entry): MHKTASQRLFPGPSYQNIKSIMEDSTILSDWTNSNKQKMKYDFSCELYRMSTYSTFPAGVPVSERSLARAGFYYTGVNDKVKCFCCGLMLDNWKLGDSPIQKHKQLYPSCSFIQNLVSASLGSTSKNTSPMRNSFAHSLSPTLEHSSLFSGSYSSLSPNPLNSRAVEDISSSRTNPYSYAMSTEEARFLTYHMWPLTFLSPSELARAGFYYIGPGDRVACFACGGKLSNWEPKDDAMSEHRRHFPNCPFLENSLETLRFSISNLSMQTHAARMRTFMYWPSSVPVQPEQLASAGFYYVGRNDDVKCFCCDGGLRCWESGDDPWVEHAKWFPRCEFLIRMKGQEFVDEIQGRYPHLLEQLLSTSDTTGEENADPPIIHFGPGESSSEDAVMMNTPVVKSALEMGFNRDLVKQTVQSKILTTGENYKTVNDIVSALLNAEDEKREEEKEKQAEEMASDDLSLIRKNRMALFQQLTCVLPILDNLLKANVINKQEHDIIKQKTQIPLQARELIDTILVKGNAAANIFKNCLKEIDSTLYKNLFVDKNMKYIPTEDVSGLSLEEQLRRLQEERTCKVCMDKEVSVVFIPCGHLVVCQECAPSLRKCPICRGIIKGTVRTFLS

[2] = Elimination half life in Han Wistar rat at 0.2 mg/kg, iv by LC-MS/MS analysis; format: ADME, organism-based; set-up: dose 0.2 mg/kg, route intravenous; conditions: in vivo, read-out: beta t1/2 (converted)
How it was run: (§1)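 Rat PK after a single intravenous bolus. Parameters derived from plasma levels: total plasma clearance, steady-state volume of distribution, half-life and AUC.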

[3] = Volume of distribution at steady state in Han Wistar rat at 0.2 mg/kg, iv by LC-MS/MS analysis; format: ADME, organism-based; set-up: dose 0.2 mg/kg, route intravenous; conditions: in vivo, read-out: Vdss; how it was run: as §1
[4] = AUC in Han Wistar rat at 0.2 mg/kg, iv by LC-MS/MS analysis; format: ADME, organism-based; set-up: dose 0.2 mg/kg, route intravenous; conditions: plasma; how it was run: as §1
[5] = Total plasma clearance in Han Wistar rat at 0.2 mg/kg, iv by LC-MS/MS analysis; format: ADME, organism-based; set-up: dose 0.2 mg/kg, route intravenous; how it was run: as §1
[6] = tested on: MDA-MB-231; experiment: Antiproliferative activity against human MDA-MB-231 cells assessed as growth inhibition after 48 hrs by Alamar Blue assay; format: functional; conditions: MDA-MB-231, 48 h
[7] = biological target: T1, Baculoviral IAP repeat-containing protein 2; experiment: Displacement of AbuRPFK-5FAM from GST-tagged cIAP1 BIR3 domain (L250 to G350) (unknown origin) after 20 mins by fluorescence polarization assay
How it was run: (§2)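 Competitive fluorescence polarization binding assay. Measures displacement of a 5-carboxyfluorescein-tagged synthetic peptide from the AVPI groove of the isolated BIR domain.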

[8] = biological target: E3 ubiquitin-protein ligase XIAP (Homo sapiens, UniProt P98170); experiment: Displacement of AbuRPFK-5FAM from GST-tagged XIAP BIR3 domain (N252 to E350) (unknown origin) after 20 mins by fluorescence polarization assay; how it was run: as §2
Chain of E3 ubiquitin-protein ligase XIAP (P98170 whole entry, the tested form may be a part): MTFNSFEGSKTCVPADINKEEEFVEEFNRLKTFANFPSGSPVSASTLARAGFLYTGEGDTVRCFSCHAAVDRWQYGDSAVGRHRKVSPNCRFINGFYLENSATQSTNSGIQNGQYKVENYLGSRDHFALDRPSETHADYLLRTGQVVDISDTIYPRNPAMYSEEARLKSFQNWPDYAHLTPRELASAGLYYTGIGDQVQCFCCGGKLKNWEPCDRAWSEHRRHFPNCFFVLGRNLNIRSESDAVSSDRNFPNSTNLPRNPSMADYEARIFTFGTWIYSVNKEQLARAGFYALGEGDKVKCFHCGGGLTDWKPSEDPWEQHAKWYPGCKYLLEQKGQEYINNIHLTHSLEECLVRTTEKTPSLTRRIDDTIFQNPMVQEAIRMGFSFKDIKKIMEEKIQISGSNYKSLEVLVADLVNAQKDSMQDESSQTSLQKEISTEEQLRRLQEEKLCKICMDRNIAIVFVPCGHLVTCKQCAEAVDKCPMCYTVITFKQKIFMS

[9] = Aqueous equilibrium solubility of compound in phosphate buffer at pH 7.4 after 24 hrs by HPLC-UV analysis; format: physicochemical
[10] = Fraction unbound in human plasma at 10 uM by equilibrium dialysis method; format: ADME, cell-free

Structure (SMILES)	EC50 [1]	GI50 [6]	also measured
C#CCO[C@@H]1CCc2ccccc2[C@@H]1NC(=O)[C@@H]1CCCN1C(=O)[C@@H](NC(=O)[C@H](C)NC)C(C)(C)C	4 nM	16 nM	IC50 [7]: 10 nM; IC50 [8]: 19 nM
CN[C@@H](C)C(=O)N[C@H](C(=O)N1CCC[C@H]1C(=O)N[C@@H]1c2ccccc2CC[C@@H]1OCC#CC#CCO[C@H]1CCc2ccccc2[C@H]1NC(=O)[C@@H]1CCCN1C(=O)[C@@H](NC(=O)[C@H](C)NC)C(C)(C)C)C(C)(C)C	4 nM	97 nM	
C#CCO[C@@H]1CCc2ccccc2[C@H]1NC(=O)[C@@H]1CCCN1C(=O)[C@@H](NC(=O)[C@H](C)NC)C(C)(C)C	> 370 nM	2190 nM	IC50 [7]: 290 nM; IC50 [8]: 1310 nM
CN[C@@H](C)C(=O)N[C@H](C(=O)N1CCC[C@H]1C(=O)NC1(C(=O)NCC#CC#CCNC(=O)C2(NC(=O)[C@@H]3CCCN3C(=O)[C@@H](NC(=O)[C@H](C)NC)C3CCCCC3)Cc3ccccc3C2)Cc2ccccc2C1)C1CCCCC1	5 nM	13 nM	
CN[C@@H](C)C(=O)N[C@H](C(=O)N1CCC[C@H]1C(=O)N[C@H]1c2ccccc2C[C@H]1OCC#CC#CCO[C@@H]1Cc2ccccc2[C@@H]1NC(=O)[C@@H]1CCCN1C(=O)[C@@H](NC(=O)[C@H](C)NC)C(C)C)C(C)C	2 nM	0.4 nM	half-life [2]: 96 min; Vd [3]: 2.3 L/kg; AUC [4]: 76 ng·h/mL; clearance [5]: 44 mL/min/kg
CN[C@@H](C)C(=O)N[C@H](C(=O)N1CCC[C@H]1C(=O)N[C@H]1c2ccccc2C[C@H]1NC(=O)CCCCCCCCC(=O)N[C@@H]1Cc2ccccc2[C@@H]1NC(=O)[C@@H]1CCCN1C(=O)[C@@H](NC(=O)[C@H](C)NC)C1CCCCC1)C1CCCCC1	3 nM	0.2 nM	inhibition [7]: Active
C#CCO[C@H]1CCc2ccccc2[C@@H]1NC(=O)[C@@H]1CCCN1C(=O)[C@@H](NC(=O)[C@H](C)NC)C(C)(C)C	10 nM	45 nM	IC50 [7]: 14 nM; IC50 [8]: 95 nM
CN[C@@H](C)C(=O)N[C@H](C(=O)N1CCC[C@H]1C(=O)N[C@H]1c2ccccc2C[C@H]1NC(=O)c1ccc(-c2ccc(C(=O)N[C@@H]3Cc4ccccc4[C@@H]3NC(=O)[C@@H]3CCCN3C(=O)[C@@H](NC(=O)[C@H](C)NC)C3CCCCC3)cc2)cc1)C1CCCCC1	15 nM	0.6 nM	inhibition [7]: Active
CN[C@@H](C)C(=O)N[C@H](C(=O)N1CCC[C@H]1C(=O)N[C@H]1c2ccccc2C[C@H]1OCC#CC#CCO[C@@H]1Cc2ccccc2[C@@H]1NC(=O)[C@@H]1CCCN1C(=O)[C@@H](NC(=O)[C@H](C)NC)C1CCNCC1)C1CCNCC1	> 370 nM	> 370 nM	
CN[C@@H](C)C(=O)N[C@H](C(=O)N1CCC[C@H]1C(=O)N[C@H]1c2ccccc2C[C@H]1OCC#CC#CCO[C@@H]1Cc2ccccc2[C@@H]1NC(=O)[C@@H]1CCCN1C(=O)[C@@H](NC(=O)[C@H](C)NC)C1CCN(CCO)CC1)C1CCN(CCO)CC1	> 370 nM	> 370 nM	
CN[C@@H](C)C(=O)N[C@H](C(=O)N1CCC[C@H]1C(=O)N[C@H]1c2ccccc2C[C@H]1OCC#CC#CCO[C@@H]1Cc2ccccc2[C@@H]1NC(=O)[C@@H]1CCCN1C(=O)[C@@H](NC(=O)[C@H](C)NC)C1CCN(C(C)=O)CC1)C1CCN(C(C)=O)CC1	> 370 nM	76 nM	
C#CCO[C@H]1CCc2ccccc2[C@H]1NC(=O)[C@@H]1CCCN1C(=O)[C@@H](NC(=O)[C@H](C)NC)C(C)(C)C	126 nM	192 nM	IC50 [7]: 40 nM; IC50 [8]: 600 nM
CN[C@@H](C)C(=O)N[C@@H](CCCCN)C(=O)N1CCC[C@H]1C(=O)N[C@H]1c2ccccc2C[C@H]1OCC#CC#CCO[C@@H]1Cc2ccccc2[C@@H]1NC(=O)[C@@H]1CCCN1C(=O)[C@H](CCCCN)NC(=O)[C@H](C)NC	> 370 nM	> 370 nM	
CN[C@@H](C)C(=O)N[C@H](C(=O)N1CCC[C@H]1C(=O)N[C@@H]1c2ccccc2CC[C@H]1OCC#CC#CCO[C@@H]1CCc2ccccc2[C@H]1NC(=O)[C@@H]1CCCN1C(=O)[C@@H](NC(=O)[C@H](C)NC)C(C)(C)C)C(C)(C)C	2 nM	61 nM	

Stronger by EC50 [1], values ahead:

EC50 [1]	GI50 [6]	Structure (SMILES)	also measured
0.6 nM	0.3 nM	CN[C@@H](C)C(=O)N[C@H](C(=O)N1CCC[C@H]1C(=O)N[C@H]1c2ccccc2CC[C@@H]1OCC#CC#CCO[C@H]1CCc2ccccc2[C@@H]1NC(=O)[C@@H]1CCCN1C(=O)[C@@H](NC(=O)[C@H](C)NC)C(C)(C)C)C(C)(C)C	
0.6 nM	< 0.1 nM	CN[C@@H](C)C(=O)N[C@H](C(=O)N1CSC2(CC2)[C@H]1C(=O)N[C@H]1c2ccccc2C[C@H]1OCC#CC#CCO[C@@H]1Cc2ccccc2[C@@H]1NC(=O)[C@H]1N(C(=O)[C@@H](NC(=O)[C@H](C)NC)C2CCCCC2)CSC12CC2)C1CCCCC1	solubility thermodynamic at 24 h [9]: < 1 µM; fraction unbound at 10 µM [10]: < 0.01
0.5 nM	0.1 nM	CN[C@@H](C)C(=O)N[C@H](C(=O)N1CSC[C@H]1C(=O)N[C@H]1c2ccccc2C[C@H]1OCC#CC#CCO[C@@H]1Cc2ccccc2[C@@H]1NC(=O)[C@@H]1CSCN1C(=O)[C@@H](NC(=O)[C@H](C)NC)C(C)(C)C)C(C)(C)C	solubility thermodynamic at 24 h [9]: 268 µM (≈ 268 µg/mL); fraction unbound at 10 µM [10]: 0.107
0.3 nM	0.1 nM	CN[C@@H](C)C(=O)N[C@H](C(=O)N1CC=C[C@H]1C(=O)N[C@H]1c2ccccc2C[C@H]1OCC#CC#CCO[C@@H]1Cc2ccccc2[C@@H]1NC(=O)[C@@H]1C=CCN1C(=O)[C@@H](NC(=O)[C@H](C)NC)C1CCCCC1)C1CCCCC1	solubility thermodynamic at 24 h [9]: 77 µM (≈ 77.9 µg/mL); fraction unbound at 10 µM [10]: 0.029
0.2 nM	0.1 nM	CN[C@@H](C)C(=O)N[C@H](C(=O)N1CCC[C@H]1C(=O)N[C@@H]1CCN(CC#CC#CCN2CC[C@@H](NC(=O)[C@@H]3CCCN3C(=O)[C@@H](NC(=O)[C@H](C)NC)C3CCCCC3)c3ccccc32)c2ccccc21)C1CCCCC1	half-life [2]: 36 min; Vd [3]: 1.2 L/kg; AUC [4]: 40 ng·h/mL; clearance [5]: 68 mL/min/kg
0.2 nM	0.1 nM	CN[C@@H](C)C(=O)N[C@H](C(=O)N1CSC[C@H]1C(=O)N[C@H]1c2ccccc2C[C@H]1OCC#CC#CCO[C@@H]1Cc2ccccc2[C@@H]1NC(=O)[C@@H]1CSCN1C(=O)[C@@H](NC(=O)[C@H](C)NC)C1CCCCC1)C1CCCCC1	solubility thermodynamic at 24 h [9]: < 1 µM; fraction unbound at 10 µM [10]: 0.011
0.2 nM	< 0.1 nM	CN[C@@H](C)C(=O)N[C@H](C(=O)N1CCC[C@H]1C(=O)N[C@H]1c2ccccc2C[C@@H]1OCC#CC#CCO[C@H]1Cc2ccccc2[C@@H]1NC(=O)[C@@H]1CCCN1C(=O)[C@@H](NC(=O)[C@H](C)NC)C1CCCCC1)C1CCCCC1	
0.2 nM	0.1 nM	CN[C@@H](C)C(=O)N[C@H](C(=O)N1CCC[C@H]1C(=O)N[C@H]1c2ccccc2CC[C@H]1OCC#CC#CCO[C@@H]1CCc2ccccc2[C@@H]1NC(=O)[C@@H]1CCCN1C(=O)[C@@H](NC(=O)[C@H](C)NC)C(C)(C)C)C(C)(C)C	solubility thermodynamic at 24 h [9]: > 1000 µM; half-life [2]: 30 min; Vd [3]: 1.9 L/kg; AUC [4]: 30 ng·h/mL; clearance [5]: 111 mL/min/kg
0.1 nM	0.1 nM	CN[C@@H](C)C(=O)N[C@H](C(=O)N1[C@H](C(=O)N[C@H]2c3ccccc3C[C@H]2OCC#CC#CCO[C@@H]2Cc3ccccc3[C@@H]2NC(=O)[C@@H]2C[C@@H]3C[C@@H]3N2C(=O)[C@@H](NC(=O)[C@H](C)NC)C2CCCCC2)C[C@@H]2C[C@@H]21)C1CCCCC1	solubility thermodynamic at 24 h [9]: 48 µM (≈ 49.9 µg/mL); fraction unbound at 10 µM [10]: < 0.01
